# Sampled rows, rich in hits. Any-hit rate of the full collection: about 4%.
# KCNK9 block – KCNK9 potassium channel inhibitors, primary screen, HEK293 cells, thallium flux | Potassium channel subfamily K member 9 (Homo sapiens), Q9NPC2 | FluxOR thallium flux fluorescence; hits give low values | hit rate 1.2% among 310,000 | AID 488922, 2010 | B-score at 10 µM;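 active means ratio B-score over 3 SD below the library mean, with starting fluorescence within 5 SD of its mean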;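 further: negative B-score means less thallium flux so channel inhibition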
# hERG rescue – hERG rescue from dofetilide block, primary screen, cell-based, CHO-hERG, FluxOR thallium flux, dofetilide IC70; Voltage-gated inwardly rectifying potassium channel KCNH2 (Homo sapiens), Q12809; dofetilide IC70 present; activation (rescue from dofetilide block), less the hit threshold, % at 10 µM; hit rate 0.51% among 310,000;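 active means activation above the mean of controls blocked by dofetilide plus 5 SD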;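 further: thallium influx through hERG after potassium depolarization seen as dye fluorescence rise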
# KCNQ1 inh – inhibitors of human KCNQ1 channel, primary screen, cell-based, thallium flux, high-throughput | CHO-K1 KCNQ1, FluxOR thallium flux fluorescence; hits give high values | hit rate 1.3% among 310,000 | B-score at 10 µM;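 active means compounds whose thallium flux B-score, printed positive for inhibition, exceeds three library SD while starting fluorescence stays within three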;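 further: channel opened by potassium depolarization with thallium stimulus after 20 min compound exposure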
# KCNK3 block – human KCNK3 channel inhibitors, primary screen, CHO cells, FluxOR thallium flux, B-score. hit rate 0.84% among 340,000. AID 602410, 2012. B-score at 10 µM. FluxOR fluorescence; hits give low values;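 active means B-score under library mean minus 4 SD, starting fluorescence ratio at most library mean plus 5 SD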;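 further: more negative B-score means stronger inhibition of thallium flux through KCNK3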
# KCNQ1 pot – potentiators or activators of KCNQ1 channel, primary screen, cell-based, thallium flux, high-throughput; CHO-K1 KCNQ1, thallium flux FluxOR fluorescence; hits give high values; B-score at 10 µM; hit rate 0.35% among 310,000;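 active means fluorescence ratio B-score, a plate-corrected score, at least three library SD, with initial intensity B-score within 5 SD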
#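 Material: CHO-K1 cells stably expressing KCNQ1. Medium: assay buffer for compound exposure, DMSO matched across wells. Reagent: K+/Tl+ depolarizing stimulus. Compound dosing: single-concentration screen. Times: 37 °C overnight plating, 90-min dark dye load, 20-min compound pretreatment. Technique: FluxOR Tl+ flux fluorescence.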
# PHOSPHO1 inh – PubChem AID 1565; recombinant PHOSPHO1, absorbance phosphatase assay; inhibition, % at 13.3 µM; hit rate 1.1% among 290,000; in the data active means inhibition above about 60%
# KCNK9 inh conf – KCNK9 potassium channel inhibitors, confirmation, HEK293 cells, thallium flux, duplicate; FluxOR thallium flux fluorescence; inhibition, % at 10 µM; hit rate 43% among 4,900; AID 492992, 2010; shares compounds with KCNK9 block;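 active means thallium signal inhibited by more than 5 SD of the compound-free buffer control wells, on both duplicate plates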;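 further: 0% = assay buffer control wells without compound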
# Kir21 sel – mouse Kir2.1 channel inhibition, confirmation, selectivity assay for KCNK9 modulator project, cell-based, HEK293, thallium flux; shares compounds with KCNK9 block; Kir2.1 cells, FluxOR thallium flux fluorescence; inhibition, % at 10 µM; hit rate 4% among 4,900; AID 492993, 2010;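 active means thallium signal drop more than 5 SD beyond the mean of the no-compound control wells, seen in both duplicate plates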;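 further: signal is fluorescence rise after thallium addition divided by baseline fluorescence; plate controls were assay buffer only for no effect and full block by chlorpromazine control for full effect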
# Target sequence (P35561 whole entry, looked up): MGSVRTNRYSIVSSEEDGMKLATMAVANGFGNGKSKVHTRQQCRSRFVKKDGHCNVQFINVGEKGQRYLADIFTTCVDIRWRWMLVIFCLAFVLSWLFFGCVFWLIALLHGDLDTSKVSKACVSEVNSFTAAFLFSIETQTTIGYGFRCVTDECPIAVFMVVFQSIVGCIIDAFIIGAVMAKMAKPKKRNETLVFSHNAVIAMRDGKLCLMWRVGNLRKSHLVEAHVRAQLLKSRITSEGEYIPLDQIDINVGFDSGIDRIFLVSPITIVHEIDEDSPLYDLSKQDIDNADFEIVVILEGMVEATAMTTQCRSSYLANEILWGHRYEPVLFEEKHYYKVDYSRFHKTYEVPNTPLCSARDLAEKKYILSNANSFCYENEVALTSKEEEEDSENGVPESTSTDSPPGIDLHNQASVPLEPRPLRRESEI
# HEK293 Tl ctr – thallium flux in non-induced HEK293 cells, confirmation, counter-screen for KCNK9 inhibitor project, cell-based, second counter screen, non-induced KCNK9-HEK293; FluxOR thallium flux; AID 492997, 2010; shares compounds with KCNK9 block; inhibition, % at 10 µM; hit rate 40% among 4,900;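 active means thallium signal drop beyond 5 SD of the untreated control mean, on both duplicate plates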;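 further: plate controls were buffer only IC0 wells for no effect and SID17386958 at its maximal inhibitory level for full effect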
# Active calls of the source: *; i = inactive; . = no result shown.
SMILES,KCNK9 block,hERG rescue,KCNQ1 inh,KCNK3 block,KCNQ1 pot,PHOSPHO1 inh,KCNK9 inh conf,Kir21 sel,HEK293 Tl ctr
CN(C)C1=NC(=O)/C(=C\c2ccccc2)S1,i,-14,i,i,i,-5,.,.,.
Cc1onc(-c2ccc(Cl)cc2)c1-c1ccnn1S(=O)(=O)c1cccc(C(F)(F)F)c1,-11*,-13,i,i,i,55,55%*,i,47%*
COc1ccc(OC)c(CN2CCCC(C(=O)c3ccccc3SC)C2)c1 (stereo unspecified),i,-13,i,i,i,52,i,i,i
COc1ccc(CN(Cc2cccn2C)S(=O)(=O)c2cccc(C(F)(F)F)c2)cc1,-8.8*,-10,6*,i,i,47,46%*,i,34%*
Cc1ccc(C(=O)N2CCN(C34CC5CC(CC(C5)C3)C4)CC2)o1,i,-5,i,i,i,.,.,.,.
O=C(c1ccccc1NS(=O)(=O)c1ccc2c(c1)OCCO2)N1CCOCC1,i,0,i,i,i,2,.,.,.
O=C(/C=C/c1ccc2c(c1)OCO2)Nc1nc2ccc(F)cc2s1,i,-6,i,i,i,35,.,.,.
COc1ccc2c(c1)C(SCC(=O)NCCc1ccccc1)CC(C)(C)O2 (stereo unspecified),i,-9,i,i,i,-1,i,i,i
Cc1cccc(N2CC(=O)N(c3cccc(C)c3)CC2=O)c1,i,-15,i,i,i,-3,.,.,.
Oc1ccc(Nc2nc(-c3ccccc3)nc3ccccc23)cc1,i,-5,i,i,i,-2,.,.,.
COc1ccc(NC(=O)c2ccco2)cc1S(=O)(=O)N1CCCCC1,i,-6,i,i,i,24,i,i,i
CN(C)C=NC(=O)c1ccc([N+](=O)[O-])c(CS(=O)(=O)c2ccc(Cl)cc2)c1,i,-2,i,i,i,12,.,.,.
Cn1c(-c2ccc(C=O)s2)nc2c3ccccc3c3ccccc3c21,-10*,-5,7*,i,i,25,33%*,i,72%*
Cc1cc(C(=O)OC(C)C(=O)Nc2nc(-c3ccccc3)cs2)c(C)o1 (stereo unspecified),i,-8,i,i,i,-8,i,i,i
COc1ccccc1N1CCN(C(=O)CSc2nc3ccccc3nc2N2CCC(C)CC2)CC1,i,-15,i,i,i,20,i,i,i
O=C(Nc1cccnc1)c1cc2c(s1)-c1ccccc1OC2,i,-8,i,i,i,-5,.,.,.
O=C(NCCc1ccccn1)c1cccc(S(=O)(=O)N2CCc3ccccc32)c1,i,2,i,i,i,36,.,.,.
CSc1nc(C(=O)N2CCCC(N3CCN(c4ccccc4C)CC3)C2)cs1 (stereo unspecified),i,-14,i,i,i,23,i,i,i
Cc1cc(C)cc(SCc2noc(C(=O)NCCC(C)C)c2C(=O)NCCC(C)C)c1,i,-7,i,i,i,.,i,i,i
CC(=O)/C=C/c1ccccc1Oc1c(F)c(F)nc(F)c1F,i,-5,i,i,i,24,i,i,i
CCOCCCNC(=S)N1CCCN(c2nc3cc(C)ccc3cc2C#N)CC1,i,-12,i,i,i,-10,i,i,i
CCN1CCN(C(=O)c2nn(-c3ccccc3)c(=O)c3ccccc23)CC1,i,-9,i,i,i,-1,.,.,.
Cc1csc(NC(=O)CSc2nc3ccccc3c3c2CCCC3)n1,i,-1,i,i,i,-1,i,i,i
COc1ccccc1NC(=O)c1ccc(-c2ccc(Br)cc2)o1,-11*,-2,i,i,i,23,33%*,i,30%*
O=c1/c(=C\c2cccc(O)c2)sc2nc(-c3ccccc3)c(-c3ccccc3)n12,-10*,-6,i,i,i,2,43%*,i,28%*
SMILES,KCNK9 block,hERG rescue,KCNQ1 inh,KCNK3 block,KCNQ1 pot,PHOSPHO1 inh,KCNK9 inh conf,Kir21 sel,HEK293 Tl ctr
Cc1ccc(NC(=O)C(Nc2cccc(C)c2)c2ccccc2)cc1 (stereo unspecified),i,-10,i,i,i,4,33%*,i,32%*
O=C(N[C@H](Cc1ccc(Cl)cc1)C(=O)O)OCC1c2ccccc2-c2ccccc21,i,-13,i,i,i,20,.,.,.
O=C1CCC([N+](=O)[O-])C(c2cccc(Br)c2)N1 (stereo unspecified),i,-2,i,i,i,1,.,.,.
COc1ccccc1/C=C1\SC(=S)N(NS(=O)(=O)c2ccc(C)cc2)C1=O,i,0,i,i,i,42,.,.,.
CC(C)(C)c1cc(-c2ccco2)c(C#N)c(SCC#N)n1,-9.6*,-4,i,i,i,10,i,i,31%*
O=C(Nc1ccc2nc(-c3cccs3)[nH]c2c1)c1cccs1,-10*,-7,i,i,i,-4,56%*,i,i
Cn1c(=O)c2c(nc(NCc3ccco3)n2C/C=C/c2ccccc2)n(C)c1=O,i,-8,i,i,i,18,.,.,.
O=S(=O)(Nc1cc(Cl)ccc1N1CCCCC1)c1cccs1,-15*,-11,i,i,i,-7,65%*,i,i
